According to ChEMBL document CHEMBL3392966, “Antiproliferative activity of synthetic fatty acid amides from renewable resources” (Bioorg Med Chem, 2015):
Values after ≈ are worked out from the molar mass of the structure shown.

Assays:
[1] = Antiproliferative activity against human PC3 cells after 48 hrs by sulforhodamine B assay; type: functional; conditions: PC-3, 48 h
How it was run: (§1)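 Tumor cells grown in RPMI 1640 with 5% fetal bovine serum, with penicillin/streptomycin in experimental cultures. Exposed in 96-well plates to samples in DMSO/RPMI at 0.25, 2.5, 25 and 250 µg/mL, 37 °C, 5% CO2, 48 h. Fixed with 50% trichloroacetic acid before (T0) and after treatment, protein stained with sulforhodamine B and read at 540 nm. GI50, TGI and LC50 in µg/mL from dose-response curves by non-linear regression.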

[2] = Antiproliferative activity against human OVCAR3 cells assessed as tumor growth inhibition after 48 hrs by sulforhodamine B assay; type: functional; conditions: OVCAR-3, 48 h; how it was run: as §1
U-251 [3] = experiment: Antiproliferative activity against human U251 cells assessed as tumor growth inhibition after 48 hrs by sulforhodamine B assay; type: functional; conditions: U-251, 48 h; how it was run: as §1
[4] = Antiproliferative activity against human OVCAR3 cells after 48 hrs by sulforhodamine B assay; type: functional; conditions: OVCAR-3, 48 h; how it was run: as §1
[5] = Antiproliferative activity against human PC3 cells assessed as tumor growth inhibition after 48 hrs by sulforhodamine B assay; type: functional; conditions: PC-3, 48 h; how it was run: as §1
MCF7 [6] = experiment: Antiproliferative activity against human MCF7 cells assessed as tumor growth inhibition after 48 hrs by sulforhodamine B assay; type: functional; conditions: MCF7, 48 h; how it was run: as §1
NCI/ADR-RES [7] = experiment: Antiproliferative activity against human NCI/ADR-RES cells assessed as tumor growth inhibition after 48 hrs by sulforhodamine B assay; type: functional; how it was run: as §1
U-251 [8] = experiment: Cytotoxicity against human U251 cells; type: cell-based
786-0 [9] = experiment: Antiproliferative activity against human 786-0 cells after 48 hrs by sulforhodamine B assay; type: functional; conditions: 786-0, 48 h; how it was run: as §1
MCF7 [10] = experiment: Antiproliferative activity against human MCF7 cells after 48 hrs by sulforhodamine B assay; type: functional; conditions: MCF7, 48 h; how it was run: as §1
NCI-H460 [11] = experiment: Antiproliferative activity against human NCI-H460 cells after 48 hrs by sulforhodamine B assay; type: functional; conditions: NCI-H460, 48 h; how it was run: as §1
786-0 [12] = experiment: Antiproliferative activity against human 786-0 cells assessed as tumor growth inhibition after 48 hrs by sulforhodamine B assay; type: functional; conditions: 786-0, 48 h; how it was run: as §1
HaCaT [13] = experiment: Cytotoxicity against human HaCaT cells after 48 hrs by sulforhodamine B assay; type: cell-based
U-251 [14] = experiment: Antiproliferative activity against human U251 cells after 48 hrs by sulforhodamine B assay; type: functional; conditions: U-251, 48 h; how it was run: as §1
NCI-H460 [15] = experiment: Antiproliferative activity against human NCI-H460 cells assessed as tumor growth inhibition after 48 hrs by sulforhodamine B assay; type: functional; conditions: NCI-H460, 48 h; how it was run: as §1
NCI/ADR-RES [16] = experiment: Antiproliferative activity against human NCI/ADR-RES cells after 48 hrs by sulforhodamine B assay; type: functional; how it was run: as §1
Vero [17] = experiment: Cytotoxicity against african green monkey Vero cells after 48 hrs by sulforhodamine B assay; type: cell-based; conditions: chlorocebus sabaeus
Vero [18] = experiment: Cytotoxicity against african green monkey Vero cells assessed as tumor growth inhibition after 48 hrs by sulforhodamine B assay; type: cell-based; conditions: chlorocebus sabaeus
How it was run: (§2)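 Non-tumor lines (human HaCaT keratinocytes; Vero) in RPMI 1640 with 5% FBS, with penicillin/streptomycin added to experimental cultures. 48 h exposure at 0.25–250 µg/mL (DMSO/RPMI), 37 °C, 5% CO2. TCA fixation at time zero and at end, sulforhodamine B protein stain, absorbance 540 nm. TGI (total growth inhibition) from non-linear regression of the dose-response curve.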

HaCaT [19] = experiment: Cytotoxicity against human HaCaT cells assessed as tumor growth inhibition after 48 hrs by sulforhodamine B assay; type: cell-based; how it was run: as §2

SMILES	GI50 [1] [µg/mL]	TGI [2] [µg/mL]	TGI (U-251 [3]) [µg/mL]	GI50 [4] [µg/mL]	TGI [5] [µg/mL]	TGI (MCF7 [6]) [µg/mL]	TGI (NCI/ADR-RES [7]) [µg/mL]	LC50 (U-251 [8]) [µg/mL]	GI50 (786-0 [9]) [µg/mL]	GI50 (MCF7 [10]) [µg/mL]	GI50 (NCI-H460 [11]) [µg/mL]	TGI (786-0 [12]) [µg/mL]	LC50 (HaCaT [13]) [µg/mL]	GI50 (U-251 [14]) [µg/mL]	TGI (NCI-H460 [15]) [µg/mL]	GI50 (NCI/ADR-RES [16]) [µg/mL]	LC50 (Vero [17]) [µg/mL]	TGI (Vero [18]) [µg/mL]	TGI (HaCaT [19]) [µg/mL]
CCCCCC[C@@H](O)C/C=C\CCCCCCCC(=O)N[C@@H](C)c1ccccc1	11.7 (≈ 29.1 µM)	> 250	13.9 (≈ 34.6 µM)	11.1 (≈ 27.6 µM)	142 (≈ 353 µM)	84.5 (≈ 210 µM)	> 250	63.6 (≈ 158 µM)	6.7 (≈ 16.7 µM)	5.1 (≈ 12.7 µM)	8.3 (≈ 20.7 µM)	60.1 (≈ 150 µM)	9.7 (≈ 24.2 µM)	3.6 (≈ 8.96 µM)	132 (≈ 329 µM)	1.9 (≈ 4.73 µM)	–	–	–
CCCCCC[C@@H](O)C/C=C\CCCCCCCC(=O)N1CCCC1	6.2 (≈ 17.6 µM)	4.1 (≈ 11.7 µM)	4.4 (≈ 12.5 µM)	4.3 (≈ 12.2 µM)	4.3 (≈ 12.2 µM)	1.5 (≈ 4.27 µM)	4 (≈ 11.4 µM)	–	4.1 (≈ 11.7 µM)	4.4 (≈ 12.5 µM)	6.9 (≈ 19.6 µM)	6.9 (≈ 19.6 µM)	–	1.5 (≈ 4.27 µM)	6.2 (≈ 17.6 µM)	4 (≈ 11.4 µM)	4 (≈ 11.4 µM)	6.8 (≈ 19.3 µM)	–
CCCCC/C=C\C/C=C\CCCCCCCC(=O)N1CCCC1	4.7 (≈ 14.1 µM)	33.9 (≈ 102 µM)	12 (≈ 36 µM)	5.7 (≈ 17.1 µM)	32.6 (≈ 97.7 µM)	27.5 (≈ 82.4 µM)	7.7 (≈ 23.1 µM)	44.4 (≈ 133 µM)	4.7 (≈ 14.1 µM)	4.2 (≈ 12.6 µM)	7 (≈ 21 µM)	21.9 (≈ 65.7 µM)	–	4.2 (≈ 12.6 µM)	36.6 (≈ 110 µM)	4.7 (≈ 14.1 µM)	13.7 (≈ 41.1 µM)	45.1 (≈ 135 µM)	–
CCCCCCCC/C=C\CCCCCCCC(=O)N[C@H](C)c1ccccc1	46.9 (≈ 122 µM)	> 250	28.3 (≈ 73.4 µM)	56.9 (≈ 148 µM)	162 (≈ 419 µM)	40.8 (≈ 106 µM)	35.3 (≈ 91.5 µM)	–	26.8 (≈ 69.5 µM)	6.1 (≈ 15.8 µM)	36.6 (≈ 94.9 µM)	84.8 (≈ 220 µM)	–	6.1 (≈ 15.8 µM)	106 (≈ 274 µM)	3 (≈ 7.78 µM)	10.3 (≈ 26.7 µM)	43 (≈ 112 µM)	–
CCCCCCCC/C=C\CCCCCCCC(=O)N1CCCC1	13 (≈ 38.7 µM)	14 (≈ 41.7 µM)	5.8 (≈ 17.3 µM)	11.5 (≈ 34.3 µM)	21.9 (≈ 65.3 µM)	> 250	5.6 (≈ 16.7 µM)	14.2 (≈ 42.3 µM)	5.2 (≈ 15.5 µM)	5.2 (≈ 15.5 µM)	45.6 (≈ 136 µM)	23.3 (≈ 69.4 µM)	–	3.8 (≈ 11.3 µM)	153 (≈ 456 µM)	0.2 (≈ 0.596 µM)	3.9 (≈ 11.6 µM)	10.6 (≈ 31.6 µM)	–
CCCCCC[C@@H](O)C/C=C\CCCCCCCC(=O)NCCO	6.3 (≈ 18.4 µM)	8.8 (≈ 25.8 µM)	6.5 (≈ 19 µM)	4.1 (≈ 12 µM)	23.5 (≈ 68.8 µM)	3.7 (≈ 10.8 µM)	5.4 (≈ 15.8 µM)	–	6.6 (≈ 19.3 µM)	6.5 (≈ 19 µM)	4.1 (≈ 12 µM)	20.4 (≈ 59.7 µM)	–	3.6 (≈ 10.5 µM)	9.8 (≈ 28.7 µM)	2.8 (≈ 8.2 µM)	3.4 (≈ 9.96 µM)	7.6 (≈ 22.3 µM)	–
COc1cccc2c1C(=O)c1c(O)c3c(c(O)c1C2=O)C[C@@](O)(C(=O)CO)C[C@@H]3O[C@H]1C[C@H](N)[C@H](O)[C@H](C)O1 [DOXORUBICIN]	–	7.6 (≈ 14 µM)	0.92 (≈ 1.69 µM)	–	11.7 (≈ 21.5 µM)	3.3 (≈ 6.07 µM)	1.6 (≈ 2.94 µM)	–	–	–	–	> 25	–	–	4.9 (≈ 9.02 µM)	–	–	4.1 (≈ 7.54 µM)	2.3 (≈ 4.23 µM)
